No end group written: not given here.
Experiments:
human red blood cells = experiment: Hemolysis assay; assay type: cell-based; details: hRBC, at 64 μg mL^−1 peptide; mean ± SD
Procedure, shortened: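 Human red blood cells exposed to two-fold serial dilutions of test peptide, with 4096 µg mL⁻¹ as the assay's upper concentration limit. HC10 is interpolated continuously from the dilution series. Values are means of three independent experiments, each with at least two technical duplicates, with standard deviation.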

[1] = Helicity and helical rigidity by circular dichroism; assay type: physicochemical; details: ratio between molar ellipticity in 15% TFE and in 100% TFE

GLFDIIKKIAESF-NH2 [Aurein 1.2]
hemolysis (human red blood cells): 37.2 ± 1.8%
Helical rigidity % ± SD [1]: 102 ± 2%

Source: paper PMC11867109 (Chemical Science, 2025)
